An excerpt weighted towards active compounds, which were near 2.9% of everything screened.
HTR1E antagonist = blocks the human 5-HT1E serotonin receptor | P28566 | CHO 5-HT1E Ga15 NFAT-bla reporter, FRET, antagonist | inhibition, % at 6 µM | 65,000 compounds, 0.99% hits | AID 571;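 active means inhibition above a set limit, the mean inhibition across every tested compound plus 3 SD, cut at about 29% in these data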;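 further: signal is the 460 over 535 nm emission ratio of beta-lactamase substrate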
5HT1E ag = 5-HT1E (human) receptor agonism | P28566 | CHO 5-HT1E Ga15 NFAT-bla reporter, FRET; 0% DMSO wells, 100% control agonist wells | activation, % at 6 µM | 65,000 compounds, 0.69% hits | AID 574;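 active means activation above a set limit, the screen-wide mean activation plus 3 SD, cut at about 8.5% in these data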
5HT1a antag = 5-HT1a (human) receptor antagonism; CHO 5-HT1a Ga15 NFAT-bla reporter, antagonist mode; P08908; 62,000 compounds, 0.68% hits; inhibition, % at 10 µM;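 active means inhibition above the mean of all tested compounds plus 3 SD, cut at about 43% in these data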;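 further: receptor stimulated by 5-CT agonist at 100 nM near EC80; beta-lactamase reporter measured by ratiometric fluorescence of a cleavable substrate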
Target sequence (P08908 whole entry, looked up): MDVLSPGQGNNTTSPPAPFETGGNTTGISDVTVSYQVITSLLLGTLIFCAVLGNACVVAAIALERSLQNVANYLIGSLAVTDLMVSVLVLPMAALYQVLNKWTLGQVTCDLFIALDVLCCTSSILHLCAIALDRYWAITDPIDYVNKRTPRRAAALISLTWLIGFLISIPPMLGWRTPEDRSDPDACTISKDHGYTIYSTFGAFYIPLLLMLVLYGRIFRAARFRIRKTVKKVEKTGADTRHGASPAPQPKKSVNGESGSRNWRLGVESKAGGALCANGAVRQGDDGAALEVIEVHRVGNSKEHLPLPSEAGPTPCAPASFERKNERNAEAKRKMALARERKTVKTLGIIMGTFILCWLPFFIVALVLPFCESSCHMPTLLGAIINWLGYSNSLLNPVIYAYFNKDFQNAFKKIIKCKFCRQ
S1P1 ag-PAM = agonists and agonism potentiators of human S1P1 receptor; P21453; S1P1 CRE-bla cells, forskolin, beta-lactamase FRET, potentiator mode; S1P1 agonist co-added at EC20, 2 nM; 100% = saturating reference agonist, 0% = basal; activation, % at 9.5 µM; 56,000 compounds, 0.57% hits; AID 449;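 active means activation above a cutoff set at the mean activation of all tested compounds plus 3 SD, cut at about 54% in these data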;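 further: forskolin at 4 µM as EC80 and the EC20 agonist is SEW2871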
HTR1A agonist = 5-HT1a (human) receptor agonism; activation, % at 10 µM; 65,000 compounds, 0.56% hits; P08908; CHO 5-HT1a Ga15 NFAT-bla reporter, FRET ratio; 0% basal, 100% maximal reference agonist;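 active means activation above the screen-wide mean activation plus 3 SD, cut at about 19% in these data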
S1P3 agonist = activates the human S1P3 receptor; Q99500; S1P3 NFAT-BLA reporter cells, agonism, FRET ratio; relative to 1 µM S1P, basal subtracted; activation, % at 4.5 µM; 60,000 compounds, 0.1% hits;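 active means activation above the screen-wide mean plus 3 SD, cut at about 4.5% in these data, passing the limit was not always enough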
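Measure – % activation relative to 1 µM S1P (100%), per plate · System – stable CHO line with human S1P3, Gα16, NFAT-BLA reporter · Timing – cells plated overnight, compound 4 h 37 °C, substrate 2 h RT · Technique – fluorescent BLA substrate, ex 405 nm, em 460/535 nm ratio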
Numbers stand for hits; - = inactive; . = not tested or not shown.

SMILES	HTR1E antagonist	5HT1E ag	5HT1a antag	S1P1 ag-PAM	HTR1A agonist	S1P3 agonist
Nc1c(C(=O)NCCN2CCOCC2)c2nc3ccccc3nc2n1CCc1ccccc1	-	-	-	-	24	7.9
CSc1nc2ccccc2n1CC(=O)Nc1ccc(C)c(C)c1	-	15	-	.	-	.
CCOc1cc(N2CCOCC2)c(OCC)cc1NC(=O)c1cc(-c2ccco2)nc2ccccc12	50	-	-	.	-	.
COc1ccccc1N1CCN(C(=O)CSc2nc(C)c(Cc3ccccc3)c(=O)[nH]2)CC1	-	20	-	-	-	-
O=C(CCn1nnc2ccccc21)Nc1nnc(COc2ccc(F)cc2)s1	-	-	-	-	-	-
CC1Cc2ccccc2N1c1ncnc2nc[nH]c12 (configuration not stated)	-	-	-	93	-	-
Cc1cccc(N2CC34C=CC(O3)C(C(=O)O)C4C2=O)c1 (configuration not stated)	-	-	-	-	-	-
COC(=O)C1=COC(C)C2CN3CCc4c([nH]c5ccccc45)C3CC12 (configuration not stated)	-	-	-	-	20	-
COc1cc2c(cc1NC(=O)CSc1nnc(Cc3cccs3)n1C)oc1ccccc12	-	-	-	-	-	-
COc1ccccc1NC(=O)c1cc(Sc2nncn2C)nc2ccccc12	-	-	-	-	-	-
O=C1C2C3C=CC(C3=C3CCCCC3)C2C(=O)N1Cc1ccccc1 (configuration not stated)	-	-	-	-	-	-
Cc1cc(=O)n(C)c(=O)n1CC(=O)N1CCCCCC1	-	-	-	-	-	-
C=CCSc1nc(N)c(C(=O)Nc2ccccc2C)cc1C(N)=O	-	-	-	-	-	-
CCOC(=O)C1CCN(C(=O)COc2ccc(S(=O)(=O)NC(C)C)cc2Cl)CC1	-	-	-	-	48	-
Cc1noc(C)c1CSc1nnc2n(-c3ccccc3)c(=O)c3ccccc3n12	-	-	-	-	-	-
COC(=O)c1ccc(CSc2nc(C)nc3sc(C)c(C)c23)o1	33	-	50	-	-	-
CC1CCN(c2oc(-c3ccccc3Cl)nc2C#N)CC1	37	-	.	-	-	-
CCn1c(SCC(=O)Nc2nccs2)nnc1-c1cc2cccc(OC)c2o1	-	11	-	-	-	-
COCc1cc(CN2CCCC2)c(O)c2ncccc12	-	-	-	-	-	-
COc1ccc(Cl)cc1NC(=O)COc1cccc(-n2cnnn2)c1	-	35	-	-	-	-
O=C(NCc1cccnc1)c1ccc(Cl)c(Cl)c1	-	-	-	-	-	-
CCCn1c(=O)c2ccccc2n2c(SCN3C(=O)c4ccccc4C3=O)nnc12	-	-	-	-	-	-
CCCCCCc1cc2cc(-c3nnc(-c4ccccc4O)o3)c(=O)oc2cc1O	-	-	.	-	49	-
COCCSc1ccccc1C(=O)N1CCN(Cc2ccc3c(c2)OCO3)CC1	-	-	-	-	-	-
COc1ccccc1N1CCN(C(=O)CSc2nc3ncnc(N)c3[nH]2)CC1	-	-	-	.	-	-
SMILES	HTR1E antagonist	5HT1E ag	5HT1a antag	S1P1 ag-PAM	HTR1A agonist	S1P3 agonist
Oc1ccc(COCc2ccccc2)c2cccnc12	47	-	-	-	-	-
Cc1cc(-c2nn3c(-c4ccccc4)nnc3s2)c2ccccc2n1	30	-	-	-	-	-
Fc1ccccc1CSc1nnnn1-c1ccc2c(c1)OCO2	35	-	-	.	-	-
Cc1cccc(OCCc2nnc(N)s2)c1C	-	-	-	-	-	-
O=C(O)c1ccc2cccc(Cl)c2c1O	-	-	52	-	-	-
Cc1nc(NCc2ccco2)c2c3c(sc2n1)CCC3	-	-	54	-	-	-
